Each structure is given as a SMILES string.

Data set [1] in a line: AUC last in Swiss albino mouse at 10 mg/kg, po measured upto 24 hrs by LC/MS/MS analysis. The format is ADME, organism-based. Particulars: in vivo.
In data set [2] the target is Mitogen-activated protein kinase 9 (Homo sapiens, UniProt P45984). The experiment in a line: Inhibition of JNK2 Lys2 labeling site in human A-375 cells at 5 uM by KiNativ Profiling analysis relative to control. It is filed as cell-based.
For data set [3], the target named is Tyrosine-protein kinase Lyn (Homo sapiens, UniProt P07948). The experiment in a line: Inhibition of LYN Lys1 labeling site in human A-375 cells at 0.5 uM by KiNativ Profiling analysis relative to control. The format is cell-based.
Data set [4] concerns the target 5'-AMP-activated protein kinase catalytic subunit alpha-2 (Homo sapiens) (UniProt P54646). The experiment in a line: Inhibition of AMPKa2 Lys1 labeling site in human A-375 cells at 5 uM by KiNativ Profiling analysis relative to control. It is filed as cell-based. The essentials:
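Live A375 melanoma cells were treated with compound at 5 or 0.5 μM, then lysed. The lysates were labeled with a lysine-reactive ATP or ADP-biotin probe. Kinase protection from probe labeling was measured by KiNativ.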

Data set [5] deals with Cyclin-dependent kinase 6 (Homo sapiens) (UniProt Q00534). The experiment in a line: Inhibition of CDK6 Lys2 labeling site in human A-375 cells at 5 uM by KiNativ Profiling analysis relative to control. It is filed as cell-based. The essentials: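 Intact A375 melanoma cells were treated with compound at 5 or 0.5 μM, then lysed. Lysate kinases were labeled with a lysine-reactive ATP or ADP-biotin probe (KiNativ). Inhibition is read as protection of each kinase labeling site from probe labeling.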

Data set [6] has as its target Phosphatidylinositol 4-kinase beta (Homo sapiens) (UniProt Q9UBF8). The experiment in a line: Inhibition of PI4KB ATP labeling site harbouring VPHTQAVVLNSKDK in human A-375 cells at 5 uM by KiNativ Profiling analysis relative to control. It is filed as cell-based.
In data set [7] the target is Phosphatidylinositol 3-kinase catalytic subunit type 3 (Homo sapiens) (UniProt Q8NEB9). The data set can be described thus: Inhibition of PIK3C3 ATP labeling site in human A-375 cells at 5 uM by KiNativ Profiling analysis relative to control. The format is cell-based.
Data set [8] has as its target T1, Kinase suppressor of Ras 1 (Homo sapiens) (UniProt Q8IVT5).
T1 sequence (whole entry): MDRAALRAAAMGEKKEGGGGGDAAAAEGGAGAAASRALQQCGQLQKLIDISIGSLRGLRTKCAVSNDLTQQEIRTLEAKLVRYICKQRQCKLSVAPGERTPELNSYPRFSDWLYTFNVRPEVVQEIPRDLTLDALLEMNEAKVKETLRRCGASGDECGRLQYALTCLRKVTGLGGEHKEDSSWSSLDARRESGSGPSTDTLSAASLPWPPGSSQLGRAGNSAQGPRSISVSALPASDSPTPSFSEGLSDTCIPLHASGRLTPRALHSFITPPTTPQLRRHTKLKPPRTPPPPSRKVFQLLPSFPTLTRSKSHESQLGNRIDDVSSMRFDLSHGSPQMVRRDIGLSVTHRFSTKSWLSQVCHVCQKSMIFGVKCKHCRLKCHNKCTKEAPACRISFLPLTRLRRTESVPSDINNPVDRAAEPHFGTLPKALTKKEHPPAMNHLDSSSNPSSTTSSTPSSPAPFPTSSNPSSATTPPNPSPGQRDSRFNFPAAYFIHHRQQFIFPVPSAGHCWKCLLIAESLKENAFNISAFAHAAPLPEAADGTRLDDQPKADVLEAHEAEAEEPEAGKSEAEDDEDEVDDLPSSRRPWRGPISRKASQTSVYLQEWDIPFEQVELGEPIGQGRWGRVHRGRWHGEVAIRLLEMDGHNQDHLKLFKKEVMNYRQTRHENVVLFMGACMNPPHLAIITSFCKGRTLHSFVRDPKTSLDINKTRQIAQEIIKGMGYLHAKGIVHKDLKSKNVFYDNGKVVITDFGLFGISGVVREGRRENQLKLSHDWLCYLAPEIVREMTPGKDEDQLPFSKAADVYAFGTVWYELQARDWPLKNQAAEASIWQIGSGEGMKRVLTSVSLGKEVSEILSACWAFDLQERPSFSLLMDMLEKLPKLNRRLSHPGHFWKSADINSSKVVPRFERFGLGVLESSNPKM
The data set can be described thus: Inhibition of KSR1 ACT labeling site harbouring SKNVFYDNGK in human A-375 cells at 0.5 uM by KiNativ Profiling analysis relative to control. The format is cell-based.

The target of data set [9] is Serine/threonine-protein kinase 25 (Homo sapiens) (UniProt O00506). The experiment in a line: Inhibition of YSK1 ACT labeling site in human A-375 cells at 0.5 uM by KiNativ Profiling analysis relative to control. It is filed as cell-based.
Data set [10] concerns the target T2, Mitogen-activated protein kinase 12 (Homo sapiens) (UniProt P53778).
T2 sequence (whole entry): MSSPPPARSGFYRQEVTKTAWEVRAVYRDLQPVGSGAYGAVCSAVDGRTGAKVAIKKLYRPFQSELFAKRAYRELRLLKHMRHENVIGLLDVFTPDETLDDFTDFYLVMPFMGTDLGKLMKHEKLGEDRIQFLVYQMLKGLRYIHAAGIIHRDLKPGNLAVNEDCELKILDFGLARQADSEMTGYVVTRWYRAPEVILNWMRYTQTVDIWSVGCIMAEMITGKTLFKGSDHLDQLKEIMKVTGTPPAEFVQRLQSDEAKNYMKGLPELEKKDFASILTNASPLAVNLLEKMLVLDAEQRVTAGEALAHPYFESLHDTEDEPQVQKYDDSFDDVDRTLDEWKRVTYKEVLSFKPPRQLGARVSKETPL
The data set can be described thus: Inhibition of p38 gamma Lys2 labeling site in human A-375 cells at 0.5 uM by KiNativ Profiling analysis relative to control. The format is cell-based.

Data set [11] addresses Serine/threonine-protein kinase PLK1 (Homo sapiens) (UniProt P53350). The experiment in a line: Inhibition of PLK1 Lys1 labeling site in human A-375 cells at 0.5 uM by KiNativ Profiling analysis relative to control. The format is cell-based.
Data set [12] concerns the target Calcium/calmodulin-dependent protein kinase type 1 (Homo sapiens) (UniProt Q14012). The data set can be described thus: Inhibition of CaMK1a Lys1 labeling site in human A-375 cells at 0.05 uM by KiNativ Profiling analysis relative to control. The format is cell-based.
The target of data set [13] is MAP/microtubule affinity-regulating kinase 3 (Homo sapiens) (UniProt P27448). The data set can be described thus: Inhibition of MARK3 Lys2 labeling site in human A-375 cells at 0.05 uM by KiNativ Profiling analysis relative to control. It is filed as cell-based.
In data set [14] the target is Tyrosine-protein kinase ABL1 (Homo sapiens, UniProt P00519). The experiment in a line: Inhibition of ABL ACT labeling site in human Huh-7 cell lysate at 1 uM by KiNativ Profiling analysis relative to control. The format is subcellular.
Data set [15] has as its target Mitogen-activated protein kinase 14 (Homo sapiens, UniProt Q16539). The experiment in a line: Inhibition of p38 alpha Lys2 labeling site in human Huh-7 cell lysate at 1 uM by KiNativ Profiling analysis relative to control. It is filed as subcellular.

Serine/threonine-protein kinase PLK1 (Homo sapiens), sequence (P53350 whole entry): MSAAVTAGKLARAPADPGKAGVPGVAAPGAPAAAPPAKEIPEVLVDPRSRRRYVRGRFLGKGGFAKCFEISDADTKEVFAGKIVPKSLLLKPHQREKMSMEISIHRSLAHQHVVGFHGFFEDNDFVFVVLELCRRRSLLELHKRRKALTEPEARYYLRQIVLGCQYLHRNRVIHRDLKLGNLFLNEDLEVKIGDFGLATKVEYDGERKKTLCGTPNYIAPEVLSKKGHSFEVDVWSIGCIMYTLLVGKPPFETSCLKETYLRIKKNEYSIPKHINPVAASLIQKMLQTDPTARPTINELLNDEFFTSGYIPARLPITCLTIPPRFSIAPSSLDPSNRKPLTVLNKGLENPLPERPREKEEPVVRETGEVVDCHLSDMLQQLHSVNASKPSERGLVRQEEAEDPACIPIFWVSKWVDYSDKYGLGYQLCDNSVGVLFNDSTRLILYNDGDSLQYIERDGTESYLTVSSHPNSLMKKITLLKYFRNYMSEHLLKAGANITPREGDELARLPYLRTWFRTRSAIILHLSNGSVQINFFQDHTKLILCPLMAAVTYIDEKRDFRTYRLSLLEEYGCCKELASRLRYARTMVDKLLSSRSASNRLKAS
Phosphatidylinositol 3-kinase catalytic subunit type 3 (Homo sapiens), sequence (Q8NEB9 whole entry): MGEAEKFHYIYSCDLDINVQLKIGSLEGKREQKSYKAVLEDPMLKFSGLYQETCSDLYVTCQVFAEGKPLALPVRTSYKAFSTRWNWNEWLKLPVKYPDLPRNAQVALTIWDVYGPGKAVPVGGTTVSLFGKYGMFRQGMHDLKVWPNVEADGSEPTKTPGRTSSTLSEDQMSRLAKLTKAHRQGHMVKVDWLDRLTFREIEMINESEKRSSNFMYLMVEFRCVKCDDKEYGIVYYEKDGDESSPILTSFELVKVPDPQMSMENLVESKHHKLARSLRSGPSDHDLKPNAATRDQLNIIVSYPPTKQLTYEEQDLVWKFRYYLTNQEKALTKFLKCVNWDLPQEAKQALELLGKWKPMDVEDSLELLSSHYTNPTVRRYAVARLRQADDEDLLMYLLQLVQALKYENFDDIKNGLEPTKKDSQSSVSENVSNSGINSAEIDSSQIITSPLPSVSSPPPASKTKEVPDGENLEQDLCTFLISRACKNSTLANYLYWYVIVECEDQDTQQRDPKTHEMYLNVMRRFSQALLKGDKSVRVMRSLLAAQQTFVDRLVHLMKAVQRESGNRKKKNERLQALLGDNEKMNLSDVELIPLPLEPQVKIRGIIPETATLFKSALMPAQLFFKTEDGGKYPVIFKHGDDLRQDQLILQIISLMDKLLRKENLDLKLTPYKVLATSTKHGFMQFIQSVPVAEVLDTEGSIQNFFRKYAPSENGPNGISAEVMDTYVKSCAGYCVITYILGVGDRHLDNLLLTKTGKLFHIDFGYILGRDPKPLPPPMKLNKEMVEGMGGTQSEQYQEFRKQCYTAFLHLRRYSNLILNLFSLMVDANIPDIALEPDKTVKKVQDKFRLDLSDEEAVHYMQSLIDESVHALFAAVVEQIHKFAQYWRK
MAP/microtubule affinity-regulating kinase 3 (Homo sapiens), sequence (P27448 whole entry, looked up): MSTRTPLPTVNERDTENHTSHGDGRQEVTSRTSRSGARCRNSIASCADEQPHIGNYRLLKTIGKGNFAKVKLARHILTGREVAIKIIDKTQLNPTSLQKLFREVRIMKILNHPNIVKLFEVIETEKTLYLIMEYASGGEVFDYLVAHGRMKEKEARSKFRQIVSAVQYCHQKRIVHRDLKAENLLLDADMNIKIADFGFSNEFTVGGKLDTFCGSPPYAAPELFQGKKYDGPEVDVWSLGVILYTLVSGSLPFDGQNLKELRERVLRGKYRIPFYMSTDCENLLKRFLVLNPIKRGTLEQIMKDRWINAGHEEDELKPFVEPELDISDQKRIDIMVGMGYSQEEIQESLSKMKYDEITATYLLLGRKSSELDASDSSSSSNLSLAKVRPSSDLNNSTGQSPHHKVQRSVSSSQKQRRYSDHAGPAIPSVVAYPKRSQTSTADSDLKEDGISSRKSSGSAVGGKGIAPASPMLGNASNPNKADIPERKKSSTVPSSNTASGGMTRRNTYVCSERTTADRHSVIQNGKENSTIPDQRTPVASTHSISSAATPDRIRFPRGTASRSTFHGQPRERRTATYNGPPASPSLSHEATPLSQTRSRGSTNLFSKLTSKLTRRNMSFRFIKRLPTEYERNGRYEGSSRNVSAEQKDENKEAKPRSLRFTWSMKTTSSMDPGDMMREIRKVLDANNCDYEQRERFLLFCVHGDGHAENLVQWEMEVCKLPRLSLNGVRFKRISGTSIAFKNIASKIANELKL
Mitogen-activated protein kinase 14, sequence (Q16539 whole entry): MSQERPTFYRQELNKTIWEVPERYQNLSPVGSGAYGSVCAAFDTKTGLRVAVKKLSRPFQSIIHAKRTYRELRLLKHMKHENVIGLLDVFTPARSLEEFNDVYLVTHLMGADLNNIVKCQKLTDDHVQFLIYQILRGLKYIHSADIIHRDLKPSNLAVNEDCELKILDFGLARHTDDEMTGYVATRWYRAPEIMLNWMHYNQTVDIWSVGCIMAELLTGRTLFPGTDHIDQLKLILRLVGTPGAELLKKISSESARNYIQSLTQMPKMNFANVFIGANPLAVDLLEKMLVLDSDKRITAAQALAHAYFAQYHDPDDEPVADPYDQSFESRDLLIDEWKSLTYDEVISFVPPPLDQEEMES
Mitogen-activated protein kinase 9, sequence (P45984 whole entry, looked up): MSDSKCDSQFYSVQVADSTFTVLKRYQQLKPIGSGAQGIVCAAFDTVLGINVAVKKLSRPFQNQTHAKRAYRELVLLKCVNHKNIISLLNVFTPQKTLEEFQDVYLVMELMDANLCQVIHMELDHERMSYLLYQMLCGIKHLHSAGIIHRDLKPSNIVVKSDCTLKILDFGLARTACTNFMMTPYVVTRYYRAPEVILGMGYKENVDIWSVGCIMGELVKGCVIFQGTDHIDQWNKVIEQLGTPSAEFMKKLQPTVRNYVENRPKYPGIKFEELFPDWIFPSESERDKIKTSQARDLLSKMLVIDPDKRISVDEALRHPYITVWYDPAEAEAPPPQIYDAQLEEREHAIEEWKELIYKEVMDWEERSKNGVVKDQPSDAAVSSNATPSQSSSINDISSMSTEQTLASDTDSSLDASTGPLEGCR
Cyclin-dependent kinase 6 (Homo sapiens), sequence (Q00534 whole entry): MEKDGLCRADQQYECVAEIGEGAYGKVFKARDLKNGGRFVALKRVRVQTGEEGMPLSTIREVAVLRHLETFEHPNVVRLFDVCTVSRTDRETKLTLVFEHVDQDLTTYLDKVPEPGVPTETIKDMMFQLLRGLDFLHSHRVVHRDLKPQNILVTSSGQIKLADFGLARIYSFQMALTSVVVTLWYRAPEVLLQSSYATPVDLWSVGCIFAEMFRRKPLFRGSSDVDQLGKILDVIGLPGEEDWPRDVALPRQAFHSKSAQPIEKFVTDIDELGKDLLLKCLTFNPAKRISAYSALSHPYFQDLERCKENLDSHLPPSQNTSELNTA
Phosphatidylinositol 4-kinase beta (Homo sapiens), sequence (Q9UBF8 2-816 limits assumed): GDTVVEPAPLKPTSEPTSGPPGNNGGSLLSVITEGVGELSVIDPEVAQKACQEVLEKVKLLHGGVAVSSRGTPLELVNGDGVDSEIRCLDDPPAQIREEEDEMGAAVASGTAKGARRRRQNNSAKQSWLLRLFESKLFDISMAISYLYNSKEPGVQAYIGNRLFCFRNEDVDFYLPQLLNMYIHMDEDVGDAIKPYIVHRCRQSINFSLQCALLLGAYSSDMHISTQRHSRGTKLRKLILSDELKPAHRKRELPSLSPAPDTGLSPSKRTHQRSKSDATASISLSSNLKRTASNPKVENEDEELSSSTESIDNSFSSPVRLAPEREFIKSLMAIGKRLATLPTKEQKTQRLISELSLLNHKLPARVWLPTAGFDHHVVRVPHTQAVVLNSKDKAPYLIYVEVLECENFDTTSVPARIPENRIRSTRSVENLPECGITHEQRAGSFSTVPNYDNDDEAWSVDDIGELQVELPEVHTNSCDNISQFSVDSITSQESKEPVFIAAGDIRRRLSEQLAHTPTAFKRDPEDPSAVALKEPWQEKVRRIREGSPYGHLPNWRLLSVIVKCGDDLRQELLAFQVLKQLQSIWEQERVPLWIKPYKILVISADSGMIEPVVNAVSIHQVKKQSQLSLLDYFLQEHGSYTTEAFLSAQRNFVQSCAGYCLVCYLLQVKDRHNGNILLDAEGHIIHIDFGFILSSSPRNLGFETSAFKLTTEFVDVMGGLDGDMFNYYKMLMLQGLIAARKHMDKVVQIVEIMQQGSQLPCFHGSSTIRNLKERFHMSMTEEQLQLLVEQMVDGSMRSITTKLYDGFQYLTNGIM
Calcium/calmodulin-dependent protein kinase type 1 (Homo sapiens), sequence (Q14012 whole entry, looked up): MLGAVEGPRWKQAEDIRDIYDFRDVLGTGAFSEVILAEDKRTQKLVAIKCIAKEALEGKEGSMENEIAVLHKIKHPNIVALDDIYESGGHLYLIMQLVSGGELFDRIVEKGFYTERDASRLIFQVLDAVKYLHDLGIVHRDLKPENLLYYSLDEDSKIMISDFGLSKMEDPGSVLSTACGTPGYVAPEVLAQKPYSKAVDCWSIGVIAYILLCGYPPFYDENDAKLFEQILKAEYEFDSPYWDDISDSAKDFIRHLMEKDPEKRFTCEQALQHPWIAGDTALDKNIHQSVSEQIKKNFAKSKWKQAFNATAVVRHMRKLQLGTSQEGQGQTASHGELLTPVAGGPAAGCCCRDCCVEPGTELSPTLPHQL
Serine/threonine-protein kinase 25 (Homo sapiens), sequence (O00506 whole entry, looked up): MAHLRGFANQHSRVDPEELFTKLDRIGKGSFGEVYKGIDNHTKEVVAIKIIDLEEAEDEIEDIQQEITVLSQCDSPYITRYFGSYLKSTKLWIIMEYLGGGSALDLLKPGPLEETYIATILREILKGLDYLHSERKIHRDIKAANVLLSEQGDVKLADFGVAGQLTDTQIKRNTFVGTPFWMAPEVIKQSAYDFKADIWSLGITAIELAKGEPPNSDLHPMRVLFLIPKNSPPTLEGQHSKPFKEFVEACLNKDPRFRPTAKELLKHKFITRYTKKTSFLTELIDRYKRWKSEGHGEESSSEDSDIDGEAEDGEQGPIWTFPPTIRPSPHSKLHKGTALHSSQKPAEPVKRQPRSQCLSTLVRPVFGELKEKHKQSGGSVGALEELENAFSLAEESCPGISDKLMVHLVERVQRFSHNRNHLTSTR

A word on the inhibition: it is the drop in the measured response relative to a control, in per cent. `CCN1CCN(Cc2ccc(NC(=O)c3ccc(C)c(/C=C/c4cnc5[nH]ccc5c4OC)c3)cc2C(F)(F)F)CC1` came in with an AUClast in data set [1] of 295 ng·h/mL. The inhibition is 76.9% in data set [2]; more than 95% in data set [3]; 37% in data set [4]; -2.3% in data set [5]; -6.8% in data set [6]; 35.1% in data set [7]. Besides, the inhibition is 16.8% in data set [8]; 18.3% in [9]; 25.2% in data set [10]; -5.2% in [11]; 21.5% in [12]; 11.6% in [13].
Take `CCN1CCN(Cc2ccc(NC(=O)c3ccc(C)c(Oc4ccnc5[nH]ccc45)c3)cc2C(F)(F)F)CC1`: the AUClast in [1] is 1369 ng·h/mL. Besides, the inhibition in data set [2] is 90.3%; in [3] it was 90.5%; in [4] it was 11.6%; in data set [5], 6.8%; in data set [6], -5.8%; in data set [7] it was 40.5%. Besides, the inhibition in data set [8] is 8.5%; in data set [9], 31.3%; in data set [10], 86.2%; in data set [11] it was -3.8%; in data set [12], 34.9%; in [13] it was 19.5%.
As for `CNc1cc(Oc2cc(C(=O)Nc3cc(-n4cnc(C)c4)cc(C(F)(F)F)c3)ccc2C)ncn1`, the inhibition in [14] was determined as 59.7%; in data set [15] it was 50.2%.
As to `CNc1cc(Oc2cc(C(=O)Nc3cc(N4CCN(C)CC4)cc(C(F)(F)F)c3)ccc2C)ncn1`, the inhibition came to 49.4% in [14] and 30.2% in [15].

The record behind these values is ChEMBL document CHEMBL5696442, “Discovery of type II inhibitors of TGFβ-activated kinase 1 (TAK1) and mitogen-activated protein kinase kinase kinase kinase 2 (MAP4K2)” (J Med Chem, 2015).
